Source: PubChem
HUVEC inhibit: inhibitors of HUVEC proliferation, primary screen, cell-based, 384-well. CellTiter-Glo luminescence, 72 h; active compounds read low. viability, % at 10 µM (by protocol). actives 1.1% (n = 86,000);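 active = viability at or below 30%; inactive = viability above 30%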;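 also: 100% = median luminescence of DMSO-only cell control wells on each plate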
HCT116 PTEN-null: growth suppression of PTEN-null HCT116, primary screen, cell-based, CellTiter-Glo | actives 1.2% (n = 140,000) | viability, % at 10 µM | HCT116 PTEN-null viability, 60 h; active compounds read low | AID 827, 2007;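 active = viability at or below a set limit, 4 SD under the median of all tested compounds, cut at about 3.7% in these data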;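 also: PTEN knockout HCT116 line with beta catenin targeted HCT116 as companion control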
bCat KO growth: primary screen for growth suppressors in beta-catenin knockout HCT116 cells (colon tumor, human). HCT116 beta-catenin knockout viability, CellTiter-Glo, 60 h; active compounds read low. viability, % at 10 µM. actives 1.5% (n = 140,000). AID 818, 2007;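 active = viability at or under a set limit, the compound median less 4 SD, cut at about 6% in these data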;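 also: 0% = Hyamine 1622 control at 20 µM and 100% = untreated cell control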
H69AR growth 86K: proliferation blockers of H69AR lung cancer cells, primary screen, cell-based, human, 86K library; H69AR lung tumor viability, ATP luminescence, 72 h; active compounds read low; viability, % at 10 µM; actives 6% (n = 85,000);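 active = viability at or below 40%; inactive = viability above 40%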;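 also: multidrug resistant small cell line overexpressing MRP-1 efflux transporter; 100% = mean luminescence of untreated control wells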
Fibroblast inh: antiproliferative effect on LL 47 fibroblasts – human, LL 47 cells, CellTiter-Glo luminescence, primary screen; LL 47 human lung fibroblast viability, ATP luminescence; active compounds read low; viability, % at 10 µM; actives 1.1% (n = 85,000);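 active = viability at or below 50% in the single dose screen; inactive = viability above 50%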;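 also: compound exposure lasted 72 h before the ATP readout; 100% = median luminescence of untreated cell-only wells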
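material = human LL 47 lung fibroblast cells | dosing = compounds added from tenfold dosing solution, 0.1% DMSO final | timing = overnight cell rest, 72 h compound treatment at 37 °C | measured by = CellTiter-Glo luminescence measuring cellular ATP | evaluation = % viability versus median cells-only luminescence | control set = cell-only wells, no compound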
Numbers without * were called inactive; x = not tested or not shown. Many of the other results were omitted from the sample, so hits are more common in it than they were.

SMILES	HUVEC inhibit	HCT116 PTEN-null	bCat KO growth	H69AR growth 86K	Fibroblast inh
COc1ccc(C2C(C(=O)NCCN3CCOCC3)c3ccccc3C(=O)N2C2CCCCC2)cc1 (centres undefined)	77.5	63.3	60.6	74.3	77.9
Cc1ccc(C)c(/C=C/C(=O)c2ccccc(=O)c2O)c1	x	8.2	11.8	x	x
Cc1ccc2c(c1)c1c3n2CCN(C(=O)C2CC2)C3CCC1 (centres undefined)	103.7	89.5	82.8	90.6	93.3
COc1ccccc1C(O)(C(=O)NN(C)c1ccccc1)c1ccccc1OC	x	80.7	89.6	x	x
COc1ccc(OC)c(NC(=O)COC(=O)CCCN2C(=O)c3ccccc3C2=O)c1	x	102.9	93.3	x	x
CCOC(=O)N1CCC(NC(=O)c2cc3cc4cc(OC)ccc4nc3o2)CC1	91.8	79.2	88.1	37.5*	91.0
COC(=O)C1=C(C)NC(C)=C(C(=O)OC)C1c1ccc(OC(=O)c2oc3ccccc3c2C)c(OC)c1	x	91.0	89.5	x	x
Cc1ccccc1NC(NC(=O)OCCn1c([N+](=O)[O-])cnc1C)C(Cl)(Cl)Cl (centres undefined)	x	92.9	93.6	x	x
Cc1cc(NC(=O)CSc2nc3c(sc4ccccc43)c(=O)n2CCc2ccccc2)n[nH]1	100.6	89.6	95.4	90.2	113.3
Cc1oc2c(cc(NS(=O)(=O)c3cccs3)c3ccccc32)c1C(=O)OC(C)C	75.8	80.2	77.9	72.7	91.1
Cc1oc(-c2ccc(Cl)cc2)nc1CN1CCC(C(=O)N2CCN(Cc3ccccc3)CC2)CC1	15.5*	6.8	2.0*	82.6	82.2
Cc1ccc(C)c(N2CCN(c3nnnn3-c3ccccc3)CC2)c1	89.1	37.0	46.6	19.9*	84.5
COc1ccc(NC(=S)N2CCNC(=O)C2CC(=O)Nc2cccc(Cl)c2C)cc1 (centres undefined)	x	89.9	93.8	x	x
Cc1c(C(=O)NCCC2=CCCCC2)oc2ccc(S(=O)(=O)N3CCOCC3)cc12	53.3	13.8	25.8	10.4*	61.7
c1ccc(-n2nnnc2Oc2cccc3cccnc23)cc1	78.6	24.9	49.0	36.1*	89.6
Cc1cc(C)c(C)c(S(=O)(=O)NCc2ccc(C(=O)N3CCCCC3)cc2)c1C	95.0	86.0	78.5	33.1*	98.9
O=C(Cc1cccs1)N1CCCC(c2nc3c(nnn3Cc3ccccc3Cl)c(=O)[nH]2)C1 (centres undefined)	86.2	85.4	95.8	82.2	109.2
O=C(Nc1nnc(-c2cccs2)o1)c1cc(-c2ccccc2)nc2ccccc12	x	13.3	17.2	x	x
CSc1nc(N)nc(SCC(=O)Nc2ccc(Cl)cc2)c1C#N	x	76.9	89.2	x	x
C=CCN(CC=C)S(=O)(=O)c1ccc2nc(NC(=O)C(C)C)sc2c1	26.4*	100.6	104.9	14.1*	50.8
Cc1cc(S(=O)(=O)Nc2cc(C)c(O)c(C)c2)c(C)s1	87.6	2.1*	1.9*	89.4	90.7
Cc1cccc(-c2nc(CN3CCCC(C(=O)NC4CCC(C)CC4)C3)c(C)o2)c1 (centres undefined)	11.6*	23.5	19.5	65.4	99.1
CCOc1cc(/C=C(\C#N)C(=O)NCC2CCCO2)ccc1O (centres undefined)	x	100.8	88.4	x	x
O=C(Nc1ccc2c(c1)OCO2)c1ccc(N2CCCC2)c([N+](=O)[O-])c1	x	88.4	88.4	x	x
Nc1nc(-c2ccc(Cl)cc2)c(N=Nc2ccc(S(=O)(=O)N3CCOCC3)cc2)s1	x	3.7*	18.9	x	x
SMILES	HUVEC inhibit	HCT116 PTEN-null	bCat KO growth	H69AR growth 86K	Fibroblast inh
Cc1ccc(Cl)cc1NC1=C/C(=N\S(=O)(=O)c2cccs2)c2ccccc2C1=O	x	1.1*	1.6*	x	x
COc1cc(C2=NOC(C(=O)NCc3cccs3)C2)cc(OC)c1OC (centres undefined)	54.9	20.0	20.2	24.0*	57.9
O=C(CN1N=C(c2ccc(Cl)cc2)CCC1=O)NCc1cccnc1	x	81.7	85.1	x	x
O=C(Oc1ccc(-c2nnco2)cc1)N(c1ccccc1)c1ccccc1	122.5	96.8	96.9	80.7	102.0
CCn1cc(C(=O)NCc2ccccc2)c(=O)c2cc(F)c(N3CCN(C(=O)c4ccco4)CC3)cc21	63.0	44.1	58.1	11.9*	92.9
O=[N+]([O-])c1ccccc1Sc1nccn1Cc1ccccc1	x	99.0	92.5	x	x
COc1ccc(Oc2c(Cl)cnn(-c3ccc(Cl)c(Cl)c3)c2=O)cc1	x	0.7*	1.0*	x	x
O=C(CSc1ncc(-c2ccccc2)n1C1CCCC1)N1CCc2ccccc21	x	38.2	47.2	x	x
O=C(Nc1ccccc1)c1cccc(S(=O)(=O)Oc2ccc([N+](=O)[O-])cc2)c1	x	85.8	86.6	x	x
O=C1CC(c2cccc(Cl)c2)Cc2nc(N3CCN(c4ccccc4)CC3)ncc21 (centres undefined)	84.9	77.5	78.7	97.1	91.6
COc1ccc(NC(=S)N2CCC(N(C)CC3CCCO3)CC2)cc1Cl (centres undefined)	x	97.2	106.0	x	x
c1ccc(CNc2ncnc3c2cnn3-c2ccccc2)cc1	59.7	32.5	42.5	25.9*	70.3
COc1ccc2nc(Nc3nc(CSc4nc5ccccc5[nH]4)cc(=O)[nH]3)nc(C)c2c1	x	6.5	6.1*	x	x
O=C(CSc1nnc(-c2ccco2)n1-c1ccccc1)N1CCc2ccccc21	88.3	x	x	77.8	102.3
CC(=O)n1cc(C(C[N+](=O)[O-])SCCN)c2ccccc21 (centres undefined)	21.6*	87.8	77.0	1.6*	24.4*
Cc1ccc(-n2c(Cl)c(Cl)nc(Cl)c2=O)cc1	x	2.5*	4.9*	x	x
Cc1cc(=O)[nH]c(N=N/C(=N/Nc2ccccc2C)c2ccccc2)n1	11.8*	3.6*	6.6	25.9*	24.4*
CC1CC(C)(C)NC(=S)N1CCCC(=O)N1CCN(c2ccc(F)cc2)CC1 (centres undefined)	x	101.4	93.3	x	x
CCOc1ccc2nc(COC(=O)c3ccco3)c(C(C)=O)[n+]([O-])c2c1	85.1	91.4	98.4	77.2	106.3
O=C(Cc1cccs1)NC1(C(=O)NC2CCCC2)CCCCC1	x	99.2	84.4	x	x
CCOc1cc(-n2cnnn2)c(OCC)cc1NC(=O)c1cc2ccc(N(CC)CC)cc2oc1=O	34.2	x	x	13.1*	86.2
COC(=O)c1[nH]c2c(c1C)C(=O)CC(c1cccs1)C2 (centres undefined)	46.3	14.1	10.1	34.0*	46.8*
COC(=O)c1ccc(COc2ccccc2/C=C(\C#N)C(=O)Nc2c(C)cccc2C)cc1	x	1.8*	2.4*	x	x
COc1ccc(-c2[nH]c(-c3ccc4c(c3)OCO4)nc2-c2ccccc2)cc1	x	1.4*	1.3*	x	x
CC1CCCCN1Cc1c(O)ccc2c(=O)c(-c3nc4ccccc4s3)c(N)oc12 (centres undefined)	x	33.0	28.2	x	x
